Experimental data as given in ChEMBL document CHEMBL5376013, “Design, synthesis and biological evaluation of novel morpholinopyrimidine-5-carbonitrile derivatives as dual PI3K/mTOR inhibitors” (RSC Med Chem, 2024).

Assays:
Assay type in all cases: functional
Settings in all cases: read-out: GI
CAKI-1 = test: Antitumor activity against human CAKI-1 cells assessed as growth inhibition at 10 uM relative to control
In short: (§1)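 After drug addition, plates were incubated 48 h at 37 °C under 5% CO2. Adherent cells were fixed with cold TCA (10% final, 60 min, 4 °C) and suspension cells with 16% final TCA. Staining used 0.4% SRB in 1% acetic acid, solubilized in 10 mM trizma, read at A515. Percent growth was calculated from time-zero, control and treated absorbances.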

HCC 2998 = test: Antitumor activity against human HCC 2998 cells assessed as growth inhibition at 10 uM relative to control; in short: as §1
HOP-62 = test: Antitumor activity against human HOP-62 cells assessed as growth inhibition at 10 uM relative to control; in short: as §1
SR = test: Antitumor activity against human SR cells assessed as growth inhibition at 10 uM relative to control
In short: (§2)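 Drug exposure 48 h at 37 °C, 5% CO2. Adherent cells fixed with cold TCA (10% final), suspension cells with TCA (16% final). Stained with 0.4% SRB in 1% acetic acid, dissolved in 10 mM Tris, A515. Growth relative to time-zero and untreated control.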

SK-MEL-5 = test: Antitumor activity against human SK-MEL-5 cells assessed as growth inhibition at 10 uM relative to control; in short: as §2
786-0 = test: Antitumor activity against human 786-0 cells assessed as growth inhibition at 10 uM relative to control; in short: as §1
MDA-MB-231 = test: Antitumor activity against human MDA-MB-231 cells assessed as growth inhibition at 10 uM relative to control; in short: as §1
K562 = test: Antitumor activity against human K562 cells assessed as growth inhibition at 10 uM relative to control; in short: as §1
SK-OV-3 = test: Antitumor activity against human SK-OV-3 cells assessed as growth inhibition at 10 uM relative to control; in short: as §2
SNB-75 = test: Antitumor activity against human SNB-75 cells assessed as growth inhibition at 10 uM relative to control; in short: as §2
A498 = test: Antitumor activity against human A498 cells assessed as growth inhibition at 10 uM relative to control; in short: as §1
NCI-H322M = test: Antitumor activity against human NCI-H322M cells assessed as growth inhibition at 10 uM relative to control; in short: as §1
NCI-H226 = test: Antitumor activity against human NCI-H226 cells assessed as growth inhibition at 10 uM relative to control; in short: as §1
HCT-116 = test: Antitumor activity against human HCT-116 cells assessed as growth inhibition at 10 uM relative to control; in short: as §1
BT-549 = test: Antitumor activity against human BT-549 cells assessed as growth inhibition at 10 uM relative to control; in short: as §1
UACC-257 = test: Antitumor activity against human UACC-257 cells assessed as growth inhibition at 10 uM relative to control; in short: as §2
TK-10 = test: Antitumor activity against human TK-10 cells assessed as growth inhibition at 10 uM relative to control; in short: as §2
HL-60 = test: Antitumor activity against human HL-60 cells assessed as growth inhibition at 10 uM relative to control; in short: as §1
MDA-MB-435 = test: Antitumor activity against human MDA-MB-435 cells assessed as growth inhibition at 10 uM relative to control; in short: as §1
A549 = test: Antitumor activity against human A549 cells assessed as growth inhibition at 10 uM relative to control; in short: as §1
OVCAR-5 = test: Antitumor activity against human OVCAR-5 cells assessed as growth inhibition at 10 uM relative to control; in short: as §1
SF-268 = test: Antitumor activity against human SF-268 cells assessed as growth inhibition at 10 uM relative to control; in short: as §1
NCI-H522 = test: Antitumor activity against human NCI-H522 cells assessed as growth inhibition at 10 uM relative to control; in short: as §1
DU-145 = test: Antitumor activity against human DU-145 cells assessed as growth inhibition at 10 uM relative to control; in short: as §1
IGROV-1 = test: Antitumor activity against human IGROV-1 cells assessed as growth inhibition at 10 uM relative to control; in short: as §1
HCT-15 = test: Antitumor activity against human HCT-15 cells assessed as growth inhibition at 10 uM relative to control; in short: as §1
SK-MEL-2 = test: Antitumor activity against human SK-MEL-2 cells assessed as growth inhibition at 10 uM relative to control; in short: as §1
PC-3 = test: Antitumor activity against human PC-3 cells assessed as growth inhibition at 10 uM relative to control; in short: as §1
MOLT-4 = test: Antitumor activity against human MOLT-4 cells assessed as growth inhibition at 10 uM relative to control; in short: as §1
COLO 205 = test: Antitumor activity against human COLO 205 cells assessed as growth inhibition at 10 uM relative to control; in short: as §1
U-251 = test: Antitumor activity against human U-251 cells assessed as growth inhibition at 10 uM relative to control; in short: as §2
M14 = test: Antitumor activity against human M14 cells assessed as growth inhibition at 10 uM relative to control; in short: as §1
SF-539 = test: Antitumor activity against human SF-539 cells assessed as growth inhibition at 10 uM relative to control; in short: as §1
OVCAR-8 = test: Antitumor activity against human OVCAR-8 cells assessed as growth inhibition at 10 uM relative to control; in short: as §1
Hs-578T = test: Antitumor activity against human Hs-578T cells assessed as growth inhibition at 10 uM relative to control; in short: as §1
RXF 393 = test: Antitumor activity against human RXF 393 cells assessed as growth inhibition at 10 uM relative to control; in short: as §1
LOX IMVI = test: Antitumor activity against human LOX IMVI cells assessed as growth inhibition at 10 uM relative to control; in short: as §1
SNB-19 = test: Antitumor activity against human SNB-19 cells assessed as growth inhibition at 10 uM relative to control; in short: as §2
MCF7 = test: Antitumor activity against human MCF7 cells assessed as growth inhibition at 10 uM relative to control; in short: as §1
SF-295 = test: Antitumor activity against human SF-295 cells assessed as growth inhibition at 10 uM relative to control; in short: as §1
EKVX = test: Antitumor activity against human EKVX cells assessed as growth inhibition at 10 uM relative to control; in short: as §1
OVCAR-3 = test: Antitumor activity against human OVCAR-3 cells assessed as growth inhibition at 10 uM relative to control; in short: as §1
NCI-H23 = test: Antitumor activity against human NCI-H23 cells assessed as growth inhibition at 10 uM relative to control; in short: as §1
HOP-92 = test: Antitumor activity against human HOP-92 cells assessed as growth inhibition at 10 uM relative to control; in short: as §1
UO-31 = test: Antitumor activity against human UO-31 cells assessed as growth inhibition at 10 uM relative to control; in short: as §2
OVCAR-4 = test: Antitumor activity against human OVCAR-4 cells assessed as growth inhibition at 10 uM relative to control; in short: as §1

N#Cc1c(-c2ccc(Cl)cc2)nc(N/N=C/c2cccc(Br)c2)nc1N1CCOCC1
inhibition of growth at 10 µM (CAKI-1): 1% | inhibition of growth at 10 µM (HCC 2998): < 1% | inhibition of growth at 10 µM (HOP-62): < 1% | inhibition of growth at 10 µM (SR): < 1% | inhibition of growth at 10 µM (SK-MEL-5): 14.4% | inhibition of growth at 10 µM (786-0): 38.2% | inhibition of growth at 10 µM (MDA-MB-231): < 1% | inhibition of growth at 10 µM (K562): 87.4% | inhibition of growth at 10 µM (SK-OV-3): < 1% | inhibition of growth at 10 µM (SNB-75): 23.2% | inhibition of growth at 10 µM (A498): < 1% | inhibition of growth at 10 µM (NCI-H322M): < 1% | inhibition of growth at 10 µM (NCI-H226): 28.8% | inhibition of growth at 10 µM (HCT-116): 38.5% | inhibition of growth at 10 µM (BT-549): < 1% | inhibition of growth at 10 µM (UACC-257): 13.5% | inhibition of growth at 10 µM (TK-10): < 1% | inhibition of growth at 10 µM (HL-60): 59.4% | inhibition of growth at 10 µM (MDA-MB-435): < 1% | inhibition of growth at 10 µM (A549): 19.6% | inhibition of growth at 10 µM (OVCAR-5): 17.9% | inhibition of growth at 10 µM (SF-268): 10.8% | inhibition of growth at 10 µM (NCI-H522): < 1% | inhibition of growth at 10 µM (DU-145): 40.4% | inhibition of growth at 10 µM (IGROV-1): 16.4% | inhibition of growth at 10 µM (HCT-15): 91.6% | inhibition of growth at 10 µM (SK-MEL-2): < 1% | inhibition of growth at 10 µM (PC-3): 38.8% | inhibition of growth at 10 µM (MOLT-4): 63.9% | inhibition of growth at 10 µM (COLO 205): 56% | inhibition of growth at 10 µM (U-251): 38.4% | inhibition of growth at 10 µM (M14): 37.6% | inhibition of growth at 10 µM (SF-539): 21.2% | inhibition of growth at 10 µM (OVCAR-8): < 1% | inhibition of growth at 10 µM (Hs-578T): 17.9% | inhibition of growth at 10 µM (RXF 393): < 1% | inhibition of growth at 10 µM (LOX IMVI): 20.2% | inhibition of growth at 10 µM (SNB-19): < 1% | inhibition of growth at 10 µM (MCF7): < 27.5% | inhibition of growth at 10 µM (SF-295): < 1% | inhibition of growth at 10 µM (EKVX): 31.2% | inhibition of growth at 10 µM (OVCAR-3): < 1% | inhibition of growth at 10 µM (NCI-H23): < 1% | inhibition of growth at 10 µM (HOP-92): 28.8% | inhibition of growth at 10 µM (UO-31): 48.8% | inhibition of growth at 10 µM (OVCAR-4): 12.6%
